Experimental data: ChEMBL document CHEMBL1133270, “Cinnamaldehydes inhibit cyclin dependent kinase 4/cyclin D1” (Bioorg Med Chem Lett, 2000)

Columns and labels:
Type in all cases: protein-complex assay
[1] = biological target: Cyclin-dependent kinase 4/cyclin D1 (Homo sapiens) (UniProt P11802+P24385); assay: Inhibitory activity against Cyclin D1-cyclin-dependent kinase 4; set-up: concentration or dose not given beside the values; settings: concentration not given here
Summary of the method: (§1)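 GST-cyclin D1-CDK4 from baculovirus-infected Sf21 cells, purified by glutathione chromatography, used at 200 nM. The substrate was a GST-RB fusion (RB residues 792–928), with ATP plus [γ-³³P]ATP. Compounds were added and the reaction ran 30 min at 30 °C, then was stopped with ice-cold 30% TCA. Products were captured on PVDF filter plates and ³³P-RB counted by scintillation. Inhibition is expressed relative to an inhibitor-free control.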

[2] = biological target: T1, Cyclin-dependent kinase 4/cyclin D1 (Homo sapiens, UniProt P11802); assay: Inhibition of Cyclin D1-Cyclin dependent kinase 4; summary of the method: as §1
T1 sequence (P11802 whole entry): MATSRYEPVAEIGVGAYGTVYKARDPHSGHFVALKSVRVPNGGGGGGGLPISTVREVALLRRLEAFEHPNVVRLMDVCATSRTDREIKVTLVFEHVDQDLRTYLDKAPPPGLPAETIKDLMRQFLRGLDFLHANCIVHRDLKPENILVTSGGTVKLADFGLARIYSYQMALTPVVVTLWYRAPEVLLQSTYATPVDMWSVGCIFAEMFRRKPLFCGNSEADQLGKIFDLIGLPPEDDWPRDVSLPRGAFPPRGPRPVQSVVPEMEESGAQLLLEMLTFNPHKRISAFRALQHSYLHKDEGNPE
T1 sequence (P24385 whole entry, further chain): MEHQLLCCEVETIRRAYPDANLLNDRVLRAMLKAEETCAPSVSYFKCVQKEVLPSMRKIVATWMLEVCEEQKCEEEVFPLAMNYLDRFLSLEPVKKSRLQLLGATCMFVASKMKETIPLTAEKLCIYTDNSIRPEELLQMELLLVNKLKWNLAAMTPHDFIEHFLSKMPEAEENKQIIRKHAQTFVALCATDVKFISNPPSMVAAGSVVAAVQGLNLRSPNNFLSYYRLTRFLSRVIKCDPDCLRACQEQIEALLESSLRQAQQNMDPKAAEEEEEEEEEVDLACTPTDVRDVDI

[3] = biological target: Cyclin-dependent kinase 1/cyclin B (Homo sapiens, UniProt P06493); assay: Inhibition of Cyclin B-cyclin-dependent kinase 1
Summary of the method: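 Cyclin B-CDK1 purified from starfish oocytes; histone H1 as substrate; kinase reaction run for 10 min at 30 °C. Read-out is histone H1 phosphorylation, expressed as a percentage of the control reaction run without inhibitor.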

[4] = biological target: T1, Cyclin-dependent kinase 4/cyclin D1; assay: Inhibition of Cyclin D1-cyclin-dependent kinase 4; summary of the method: as §1

Structure (SMILES) | inhibition [1] | further results
COc1ccc(/C=C/C=O)cc1O | 40% | 
O=C/C=C/c1cccc(O)c1 | 40% | IC50 [2]: 45 µM; IC50 [3]: 30 µM
COc1ccc(/C=C/C=O)cc1OCc1ccc(Br)cc1 | 58% | 
COc1ccc2c(COc3cccc(/C=C/C=O)c3)cc(=O)oc2c1 | 53% | 
Cc1ccccc1COc1cccc(/C=C/C=O)c1 | 73% | IC50 [4]: 15 µM; IC50 [3]: 60 µM
O=C/C=C/c1ccccc1OCc1ccccc1 | 85% | IC50 [4]: 11 µM; IC50 [3]: 50 µM
O=C/C=C/c1cccc(OCc2ccccc2)c1 | 94% | IC50 [4]: 7.5 µM; IC50 [3]: 50 µM
COc1ccc(COc2cccc(/C=C/C=O)c2)cc1 | 82% | 
O=C/C=C/c1cccc(OCCc2ccccc2)c1 | 80% | 
Cc1ccccc1COc1ccccc1/C=C/C=O | 70% | IC50 [4]: 18 µM; IC50 [3]: 200 µM
O=C/C=C/c1cccnc1 | 54% | 
O=C/C=C/c1cccc(OCc2cccc3ccccc23)c1 | 85% | 
O=C/C=C/c1cccc(OCc2ccc3c(c2)C(=O)c2ccccc2C3=O)c1 | 34% | 
O=C(O)/C=C/c1ccccc1O | < 10% | 

The next lines start with results.

inhibition [1] | Structure (SMILES) | further results
77% | CC(Oc1cccc(/C=C/C=O)c1)c1ccccc1 (stereo unspecified) | 
71% | O=C/C=C/c1ccccc1OCc1ccc(Br)cc1 | 
22% | N#Cc1ccccc1COc1ccccc1/C=C/C=O | 
84% | Cc1ccc(COc2cccc(/C=C/C=O)c2)cc1 | 
59% | COc1ccc(COc2ccccc2/C=C/C=O)cc1 | 
25% | O=C/C=C/c1ccccc1OC(=O)c1ccc(F)cc1 | 
23% | COc1ccccc1C(=O)Oc1ccccc1/C=C/C=O | 
65% | COc1ccccc1COc1cccc(/C=C/C=O)c1 | 
68% | Cc1ccc(COc2ccccc2/C=C/C=O)cc1 | 
88% | O=C/C=C/c1cccc(OCc2ccc(Br)cc2)c1 | 
63% | CC(Oc1ccccc1/C=C/C=O)c1ccccc1 (stereo unspecified) | 
43% | COc1ccccc1COc1ccccc1/C=C/C=O | 
30% | O=C/C=C/c1ccccc1[N+](=O)[O-] | 
51% | O=C/C=C/c1ccccc1Cl | 
52% | O=C/C=C/c1ccccc1OC(=O)c1ccccc1 | 
50% | Cc1ccc(C(=O)Oc2ccccc2/C=C/C=O)cc1 | 
72% | O=C/C=C/c1ccccc1OCCc1ccccc1 | 
45% | N#Cc1ccccc1COc1cccc(/C=C/C=O)c1 | 
38% | O=C/C=C/c1ccccc1OCc1cccc2ccccc12 | 
50% | O=C/C=C/c1ccccc1O [2-HYDROXYCINNAMALDEHYDE] | IC50 [4]: 35 µM; IC50 [3]: 130 µM
